Test results taken from ChEMBL document CHEMBL1157589, “Antifungal 3,5-disubstituted furanones: From 5-acyloxymethyl to 5-alkylidene derivatives” (Bioorg Med Chem, 2010).
Values after ≈ are worked out from the molar mass of the structure shown.

Key:
[1] = system: Candida albicans; test: Antifungal activity against Candida albicans ATCC 44859 after 48 hrs by microdilution method; type: functional; conditions: ATCC 44859, 48 h
Outline: (§1)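 Yeasts held on Sabouraud dextrose agar. MIC by NCCLS M27-A broth microdilution in RPMI 1640 with L-glutamine, buffered with 0.165 M MOPS to pH 7.0. Compounds in DMSO (≤2% final), twofold dilutions 500–0.48. Final inoculum 5 × 10³ ± 0.2 cfu mL⁻¹. Incubated at 35 °C; absorbance at 540 nm read at 24 and 48 h. MIC is 80% growth inhibition versus control; run twice in duplicate.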

[2] = system: Candida albicans; test: Antifungal activity against Candida albicans ATCC 90028 after 24 hrs by microdilution method; type: functional; conditions: ATCC 90028, 24 h; outline: as §1
[3] = system: Candida albicans; test: Antifungal activity against Candida albicans ATCC 90028 after 48 hrs by microdilution method; type: functional; conditions: ATCC 90028, 48 h; outline: as §1
[4] = system: Candida parapsilosis; test: Antifungal activity against Candida parapsilosis ATCC 22019 after 24 hrs by microdilution method; type: functional; conditions: Lodderomyces parapsilosis, ATCC 22019, 24 h; outline: as §1
[5] = system: Candida parapsilosis; test: Antifungal activity against Candida parapsilosis ATCC 22019 after 48 hrs by microdilution method; type: functional; conditions: Lodderomyces parapsilosis, ATCC 22019, 48 h; outline: as §1
[6] = system: Pichia kudriavzevii; test: Antifungal activity against Candida krusei ATCC 6258 after 24 hrs by microdilution method; type: functional; conditions: ATCC 6258, 24 h; outline: as §1
[7] = system: Pichia kudriavzevii; test: Antifungal activity against Candida krusei ATCC 6258 after 48 hrs by microdilution method; type: functional; conditions: ATCC 6258, 48 h; outline: as §1
[8] = system: Pichia kudriavzevii; test: Antifungal activity against Candida krusei E28 after 24 hrs by microdilution method; type: functional; conditions: E28, 24 h; outline: as §1
[9] = system: Pichia kudriavzevii; test: Antifungal activity against Candida krusei E28 after 48 hrs by microdilution method; type: functional; conditions: E28, 48 h; outline: as §1
[10] = system: Candida tropicalis; test: Antifungal activity against Candida tropicalis 156 after 24 hrs by microdilution method; type: functional; conditions: Candida tropicalis, 156, 24 h; outline: as §1
[11] = system: Candida tropicalis; test: Antifungal activity against Candida tropicalis 156 after 48 hrs by microdilution method; type: functional; conditions: Candida tropicalis, 156, 48 h; outline: as §1
[12] = system: Nakaseomyces glabratus; test: Antifungal activity against Candida glabrata 20/I after 24 hrs by microdilution method; type: functional; outline: as §1
[13] = system: Nakaseomyces glabratus; test: Antifungal activity against Candida glabrata 20/I after 48 hrs by microdilution method; type: functional; outline: as §1
[14] = system: Clavispora lusitaniae; test: Antifungal activity against Candida lusitaniae 2446/I after 24 hrs by microdilution method; type: functional; outline: as §1
[15] = system: Clavispora lusitaniae; test: Antifungal activity against Candida lusitaniae 2446/I after 48 hrs by microdilution method; type: functional; outline: as §1
[16] = system: Trichosporon beigelii; test: Antifungal activity against Trichosporon beigelii 1188 after 24 hrs by microdilution method; type: functional; conditions: Trichosporon beigelii, 1188, 24 h; outline: as §1
[17] = system: Trichosporon beigelii; test: Antifungal activity against Trichosporon beigelii 1188 after 48 hrs by microdilution method; type: functional; conditions: Trichosporon beigelii, 1188, 48 h; outline: as §1
[18] = system: Aspergillus fumigatus; test: Antifungal activity against Aspergillus fumigatus 231 after 24 hrs by microdilution method; type: functional; conditions: Aspergillus fumigatus, 231, 24 h
Outline: (§2)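 Filamentous strains held on Sabouraud dextrose agar. NCCLS M27-A broth microdilution in RPMI 1640 with L-glutamine and 0.165 M MOPS, pH 7.0. DMSO diluent ≤2% final; twofold dilutions 500–0.48. Inoculum 5 × 10³ ± 0.2 cfu mL⁻¹ final.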

[19] = system: Aspergillus fumigatus; test: Antifungal activity against Aspergillus fumigatus 231 after 48 hrs by microdilution method; type: functional; conditions: Aspergillus fumigatus, 231, 48 h; outline: as §2
[20] = system: Lichtheimia corymbifera; test: Antifungal activity against Absidia corymbifera 272 after 24 hrs by microdilution method; type: functional; conditions: Lichtheimia corymbifera, 272, 24 h; outline: as §2
[21] = system: Lichtheimia corymbifera; test: Antifungal activity against Absidia corymbifera 272 after 48 hrs by microdilution method; type: functional; conditions: Lichtheimia corymbifera, 272, 48 h; outline: as §2
[22] = system: Trichophyton mentagrophytes; test: Antifungal activity against Trichophyton mentagrophytes 445 after 72 hrs by microdilution method; type: functional; conditions: Trichophyton mentagrophytes, 445, 72 h
Outline: (§3)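 Dermatophyte held on Sabouraud dextrose agar. M27-A microdilution in MOPS-buffered (0.165 M, pH 7.0) RPMI 1640 with L-glutamine. DMSO ≤2% final; twofold dilutions 500–0.48. Inoculum 5 × 10³ ± 0.2 cfu mL⁻¹ final. Incubated at 35 °C; MIC read visually at 72 and 120 h as 80% inhibition of control growth; determined twice in duplicate.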

[23] = system: Trichophyton mentagrophytes; test: Antifungal activity against Trichophyton mentagrophytes 445 after 120 hrs by microdilution method; type: functional; conditions: Trichophyton mentagrophytes, 445, 120 h; outline: as §3
[24] = system: L1210; test: Cytostatic activity against mouse L1210 cells after 72 hrs by XTT assay; type: functional, cell-based
Outline: (§4)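 Leukemia cells (L1210 ATCC CCL 219, CCRF-CEM ATCC CCL 119, HL-60 ATCC CCL 240) grown in 24-well plates in RPMI 1640 with fetal calf serum. Growth assessed 72 h after drug addition. Viability measured by XTT spectrophotometric assay; potency given as IC50.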

[25] = system: HL-60; test: Cytostatic activity against human HL60 cells after 72 hrs by XTT assay; type: functional, cell-based; outline: as §4
[26] = system: CCRF-CEM; test: Cytostatic activity against human CCRF-CEM cells after 72 hrs by XTT assay; type: functional, cell-based; outline: as §4
[27] = system: Candida albicans; test: Antifungal activity against Candida albicans ATCC 44859 after 24 hrs by microdilution method; type: functional; conditions: ATCC 44859, 24 h; outline: as §1
[28] = system: HeLa S3; test: Cytostatic activity against human HeLaS3 cells after 48 hrs by XTT assay
[29] = Mus musculus, L1210, 72 h, read-out: IC50
[30] = Homo sapiens, CCRF-CEM, 72 h, read-out: IC50
[31] = Homo sapiens, HeLa S3, 48 h, read-out: IC50

SMILES | MIC80 [1] | MIC80 [2] | MIC80 [3] | MIC80 [4] | MIC80 [5] | MIC80 [6] | MIC80 [7] | MIC80 [8] | MIC80 [9] | MIC80 [10] | MIC80 [11] | MIC80 [12] | MIC80 [13] | MIC80 [14] | MIC80 [15] | MIC80 [16] | MIC80 [17] | MIC80 [18] | MIC80 [19] | MIC80 [20] | further results
O=C1OC(COc2cccc(C(=O)O)c2)C=C1c1ccc(Br)cc1 (configuration not stated) | 1.95 µM (≈ 0.759 µg/mL) | 3.9 µM (≈ 1.52 µg/mL) | 15.6 µM (≈ 6.08 µg/mL) | 15.6 µM (≈ 6.08 µg/mL) | 15.6 µM (≈ 6.08 µg/mL) | 15.6 µM (≈ 6.08 µg/mL) | 15.6 µM (≈ 6.08 µg/mL) | 15.6 µM (≈ 6.08 µg/mL) | 15.6 µM (≈ 6.08 µg/mL) | 7.81 µM (≈ 3.04 µg/mL) | 7.81 µM (≈ 3.04 µg/mL) | 1.95 µM (≈ 0.759 µg/mL) | 1.95 µM (≈ 0.759 µg/mL) | 7.81 µM (≈ 3.04 µg/mL) | 7.81 µM (≈ 3.04 µg/mL) | 15.6 µM (≈ 6.08 µg/mL) | 15.6 µM (≈ 6.08 µg/mL) | 1.95 µM (≈ 0.759 µg/mL) | 7.81 µM (≈ 3.04 µg/mL) | 62.5 µM (≈ 24.3 µg/mL) | MIC80 [21]: 62.5 µM (≈ 24.3 µg/mL); MIC80 [22]: 0.97 µM (≈ 0.378 µg/mL); MIC80 [23]: 1.95 µM (≈ 0.759 µg/mL); IC50 [24, 29]: 7.42 µM; IC50 ([25]; hl-60): Not Active; IC50 [26, 30]: 1.64 µM; MIC80 [27]: 0.97 µM (≈ 0.378 µg/mL); IC50 [28, 31]: 1.44 µM
O=C1OC(COc2ccc(C(=O)O)cc2)C=C1c1ccc(Br)cc1 (configuration not stated) | 1.95 µM (≈ 0.759 µg/mL) | 0.97 µM (≈ 0.378 µg/mL) | 3.9 µM (≈ 1.52 µg/mL) | 7.81 µM (≈ 3.04 µg/mL) | 15.6 µM (≈ 6.08 µg/mL) | 7.81 µM (≈ 3.04 µg/mL) | 15.6 µM (≈ 6.08 µg/mL) | 7.81 µM (≈ 3.04 µg/mL) | 15.6 µM (≈ 6.08 µg/mL) | 3.9 µM (≈ 1.52 µg/mL) | 7.81 µM (≈ 3.04 µg/mL) | 0.97 µM (≈ 0.378 µg/mL) | 1.95 µM (≈ 0.759 µg/mL) | 3.9 µM (≈ 1.52 µg/mL) | 7.81 µM (≈ 3.04 µg/mL) | 7.81 µM (≈ 3.04 µg/mL) | 15.6 µM (≈ 6.08 µg/mL) | 1.95 µM (≈ 0.759 µg/mL) | 3.9 µM (≈ 1.52 µg/mL) | 15.6 µM (≈ 6.08 µg/mL) | MIC80 [21]: 62.5 µM (≈ 24.3 µg/mL); MIC80 [22]: 0.97 µM (≈ 0.378 µg/mL); MIC80 [23]: 0.97 µM (≈ 0.378 µg/mL); IC50 [24, 29]: 12.3 µM; IC50 ([25]; Homo sapiens, HL-60, 72 h, read-out: IC50): 19.4 µM; IC50 [26, 30]: 8.7 µM; MIC80 [27]: 0.48 µM (≈ 0.187 µg/mL); IC50 [28, 31]: 2.69 µM
O=C1O/C(=C\CCCO)C=C1c1ccc(Br)cc1 | 125 µM (≈ 38.6 µg/mL) | > 500 µM | > 500 µM | > 500 µM | > 500 µM | > 500 µM | > 500 µM | > 500 µM | > 500 µM | > 500 µM | > 500 µM | > 500 µM | > 500 µM | > 500 µM | > 500 µM | > 500 µM | > 500 µM | > 500 µM | > 500 µM | 62.5 µM (≈ 19.3 µg/mL) | MIC80 [21]: 62.5 µM (≈ 19.3 µg/mL); MIC80 [22]: 62.5 µM (≈ 19.3 µg/mL); MIC80 [23]: 62.5 µM (≈ 19.3 µg/mL); IC50 ([24]; l1210): Not Active; IC50 ([25]; hl-60): Not Active; IC50 ([26]; ccrf-cem): Not Active; MIC80 [27]: 62.5 µM (≈ 19.3 µg/mL); IC50 ([28]; hela s3): Not Active
O=C1O/C(=C\COC(=O)c2ccccc2)C=C1c1ccc(Br)cc1 | > 500 µM | > 500 µM | > 500 µM | > 500 µM | > 500 µM | > 500 µM | > 500 µM | > 500 µM | > 500 µM | > 500 µM | > 500 µM | > 500 µM | > 500 µM | > 500 µM | > 500 µM | > 500 µM | > 500 µM | > 500 µM | > 500 µM | > 500 µM | MIC80 [21]: > 500 µM; MIC80 [22]: > 500 µM; MIC80 [23]: > 500 µM; IC50 ([24]; l1210): Not Active; IC50 ([25]; hl-60): Not Active; IC50 ([26]; ccrf-cem): Not Active; MIC80 [27]: > 500 µM; IC50 ([28]; hela s3): Not Active
